Activity calls are given as the source filed them. No cut-off for these calls is given here.
What was measured:
ABCG2 [1] = target: T1, ABCG2 (Homo sapiens, UniProt Q9UNQ0); assay: Inhibition of ABCG2 (unknown origin) expressed in HEK293 cells assessed as reduction in mitoxantrone efflux at 10 uM after 30 mins by FACS method; assay type: cell-based; settings: HEK293 cells expressing ABCG2, probe mitoxantrone
T1 sequence (Q9UNQ0 whole entry): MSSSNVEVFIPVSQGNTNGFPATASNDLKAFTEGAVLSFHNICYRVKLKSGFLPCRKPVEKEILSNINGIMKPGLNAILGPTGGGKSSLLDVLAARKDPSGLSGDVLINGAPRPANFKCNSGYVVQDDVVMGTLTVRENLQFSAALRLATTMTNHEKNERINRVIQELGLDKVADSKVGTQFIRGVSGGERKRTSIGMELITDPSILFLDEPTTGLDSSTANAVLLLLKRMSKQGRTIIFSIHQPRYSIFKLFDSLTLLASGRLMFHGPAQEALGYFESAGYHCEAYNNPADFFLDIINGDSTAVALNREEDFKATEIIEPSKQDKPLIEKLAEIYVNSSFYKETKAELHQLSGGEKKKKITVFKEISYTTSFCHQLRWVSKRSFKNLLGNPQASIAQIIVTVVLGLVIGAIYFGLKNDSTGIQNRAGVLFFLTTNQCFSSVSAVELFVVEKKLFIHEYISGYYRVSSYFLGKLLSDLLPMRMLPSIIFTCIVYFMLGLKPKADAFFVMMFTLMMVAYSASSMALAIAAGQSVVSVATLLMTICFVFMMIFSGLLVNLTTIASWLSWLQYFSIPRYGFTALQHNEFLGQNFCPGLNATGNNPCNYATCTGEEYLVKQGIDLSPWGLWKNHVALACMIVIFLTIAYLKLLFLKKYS
Procedure, shortened: (§1)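 HEK293 cells stably transfected with ABCG2 (kept in 0.75 mg/mL G418) were seeded at 1.0 × 10^5/well and grown 72 h. They were then exposed to 5 μM mitoxantrone for 30 min at 37 °C with or without compound, washed and trypsinized. Intracellular fluorescence was read by flow cytometry (FL4, ≥10,000 events).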

[2] = target: T2, Broad substrate specificity ATP-binding cassette transporter ABCG2 (Homo sapiens, UniProt Q9UNQ0); assay: Inhibition of ABCG2 (unknown origin) expressed in HEK293 cells assessed as reduction in mitoxantrone efflux after 30 mins by FACS method; assay type: cell-based; procedure, shortened: as §1
T2 sequence (Q9UNQ0 whole entry): T1 sequence (Q9UNQ0 whole entry)

[3] = Intrinsic cytotoxicity against HEK293 cells assessed as reduction in cell viability after 72 hrs by MTT assay; assay type: cell-based; settings: human, read-out: IG50
Procedure, shortened: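 Wild-type HEK293 cells were seeded at 1 × 10^4/well, incubated overnight, then treated with compound (0–250 μM) for 72 h. MTT at 0.5 mg/mL was added for 4 h at 37 °C. Formazan was dissolved in DMSO/ethanol 1:1, and absorbance was read at 570 nm minus 690 nm to give IG50.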

HEK293 = assay: Selectivity index, ratio of IC50 for human recombinant CK2a1/CK2b holoenzyme expressed in Escherichia coli BL21(DE3) to IC50 for ABCG2 (unknown origin) expressed in HEK293 cells
Casein kinase II = Casein kinase II (Homo sapiens, UniProt P19784+P67870+P68400); assay: Inhibition of human recombinant CK2a1/CK2b holoenzyme expressed in Escherichia coli BL21(DE3) pre-incubated for 10 mins before substrate addition by capillary electrophoresis based assay
ABCG2 [4] = assay: Selectivity index, ratio of IC50 for intrinsic cytotoxicity against HEK293 cells to IC50 for ABCG2 (unknown origin) expressed in HEK293 cells; assay type: toxicity, cell-based; settings: human, HEK293 cells expressing ABCG2, read-out: Selectivity Index
MCF7 [5] = assay: Inhibition of cell proliferation of human MCF7 cells assessed as DNA synthesis at 20 uM after 24 hrs by EdU-click assay; assay type: functional; design: scale not given: the % may be the effect or the level left
Procedure, shortened: (§2)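 MCF-7 cells were grown in RPMI 1640 GlutaMax plus 10% FCS, seeded 5.0 × 10^4/well and incubated overnight. They were then exposed to inhibitor at 20 or 100 μM for 24 or 48 h (37 °C, 5% CO2), with 1% DMSO as control. EdU was incorporated and click-coupled to TAMRA azide, with Hoechst counterstain. Microscope counts gave TAMRA-positive nuclei as a percentage of total nuclei. Values are the mean (±SD) of four assays.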

MCF7 [6] = assay: Inhibition of cell proliferation of human MCF7 cells assessed as DNA synthesis at 20 uM after 48 hrs by EdU-click assay; assay type: functional; design: scale not given: the % may be the effect or the level left; procedure, shortened: as §2
MCF7 [7] = assay: Inhibition of cell proliferation of human MCF7 cells assessed as DNA synthesis at 100 uM after 24 hrs by EdU-click assay; assay type: functional, cell-based; procedure, shortened: as §2
MCF7 [8] = assay: Induction of cell damage in human MCF7 cells at 20 to 100 uM after 24 hrs by Hoechst 33258 staining based fluorescence assay; assay type: functional
Procedure, shortened: (§3)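 MCF-7 cells in RPMI 1640 GlutaMax with 10% FCS, seeded 5.0 × 10^4 per well and left overnight. Medium was replaced with inhibitor at 20 or 100 μM, with 1% DMSO as control, for 24 h at 37 °C, 5% CO2. Nuclei were stained with Hoechst 33258 (3 μg/mL in methanol) for 30 min at room temperature in the dark and examined by fluorescence microscopy (DAPI filter) for nuclear morphology.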

MCF7 [9] = assay: Induction of cell death in human MCF7 cells assessed as viable cell level at 20 to 100 uM after 24 hrs by Hoechst 33258 staining based fluorescence assay; assay type: functional
Procedure, shortened: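 MCF-7 cells grown in RPMI 1640 GlutaMax with 10% fetal calf serum, seeded at 5.0 × 10^4 cells/well and left overnight. Medium then replaced with fresh medium holding inhibitor at 20 or 100 μM, with 1% DMSO as control, for 24 h at 37 °C, 5% CO2. Nuclei stained with Hoechst 33258 (3 μg/mL in methanol, 30 min, room temperature, dark). Total cells counted and nuclear morphology examined by fluorescence microscopy.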

MCF7 [10] = assay: Induction of apoptosis in human MCF7 cells assessed as reduction in nuclear size at 20 to 100 uM after 24 hrs by Hoechst 33258 staining based fluorescence assay; assay type: functional, cell-based
Procedure, shortened: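 MCF-7 cells grown in RPMI 1640 GlutaMax with 10% fetal calf serum, seeded 5.0 × 10^4 cells/well and incubated overnight. Medium then replaced with medium containing compound at 20 or 100 μM; 1% DMSO as control. Incubation 24 h at 37 °C, 5% CO2. Nuclei stained with Hoechst 33258 (3 μg/mL in methanol), 30 min at room temperature in the dark. Nuclear morphology examined by fluorescence microscopy.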

MCF7 [11] = assay: Induction of apoptosis in human MCF7 cells assessed as chromatin condensation at 20 to 100 uM after 24 hrs by Hoechst 33258 staining based fluorescence assay; assay type: functional, cell-based; settings: in the assay text read “100 uM” for “20 to 100 uM”; procedure, shortened: as §3

Casein kinase II, sequence (P67870 whole entry): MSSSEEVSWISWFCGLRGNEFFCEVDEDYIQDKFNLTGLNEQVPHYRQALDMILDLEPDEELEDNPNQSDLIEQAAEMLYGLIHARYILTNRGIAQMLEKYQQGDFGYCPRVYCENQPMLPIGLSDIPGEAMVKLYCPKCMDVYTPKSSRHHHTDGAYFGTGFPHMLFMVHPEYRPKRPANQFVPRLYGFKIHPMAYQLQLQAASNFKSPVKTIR
Casein kinase II, sequence (P68400 whole entry): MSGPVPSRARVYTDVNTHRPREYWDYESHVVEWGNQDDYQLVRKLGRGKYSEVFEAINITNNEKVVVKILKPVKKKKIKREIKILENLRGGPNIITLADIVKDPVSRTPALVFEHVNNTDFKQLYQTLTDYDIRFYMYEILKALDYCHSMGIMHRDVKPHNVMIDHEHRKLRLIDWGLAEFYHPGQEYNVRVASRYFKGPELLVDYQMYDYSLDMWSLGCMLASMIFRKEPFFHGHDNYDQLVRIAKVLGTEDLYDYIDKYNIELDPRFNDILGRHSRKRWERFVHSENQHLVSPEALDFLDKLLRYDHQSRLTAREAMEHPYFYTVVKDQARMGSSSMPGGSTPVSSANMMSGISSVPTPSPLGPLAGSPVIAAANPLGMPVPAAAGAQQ
Casein kinase II, sequence (P19784 whole entry): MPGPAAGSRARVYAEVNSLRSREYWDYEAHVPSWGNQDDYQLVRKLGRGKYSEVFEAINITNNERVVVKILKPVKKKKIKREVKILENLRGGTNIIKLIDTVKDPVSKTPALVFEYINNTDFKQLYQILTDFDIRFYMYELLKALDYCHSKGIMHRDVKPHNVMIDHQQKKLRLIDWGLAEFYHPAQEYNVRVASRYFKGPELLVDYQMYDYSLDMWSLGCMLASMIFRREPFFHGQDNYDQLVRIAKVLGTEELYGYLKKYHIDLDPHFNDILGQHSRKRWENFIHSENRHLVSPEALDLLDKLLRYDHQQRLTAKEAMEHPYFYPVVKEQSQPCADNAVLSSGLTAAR

CC1CC(=O)c2c3c(n(CCc4ccccc4)c2C1)-c1ccccc1C3=O (stereo unspecified)
inhibition at 0.5 h, 10 µM (ABCG2 [1]): 100% | IC50 [2]: 0.23 µM | CC50 at 72 h [3]: > 100 µM | Ratio IC50 (HEK293): 11

COc1ccc2[nH]cc(CCNC(=O)c3cc(=O)c4c(OCc5ccc(Br)cc5)cccc4o3)c2c1
inhibition at 0.5 h, 10 µM (ABCG2 [1]): 98% | IC50 [2]: 0.13 µM | CC50 at 72 h [3]: 96 µM

O=C1CC(c2ccccc2)Cc2c1c1c(n2CCc2ccccc2)-c2ccccc2C1=O (stereo unspecified)
IC50 (Casein kinase II): 15 µM | inhibition at 0.5 h, 10 µM (ABCG2 [1]): 83% | IC50 [2]: 0.49 µM | CC50 at 72 h [3]: 20.1 µM | selectivity ratio (ABCG2 [4]): 41 | Ratio IC50 (HEK293): 30

COc1ccc(CCn2c3c(c4c2-c2ccccc2C4=O)C(=O)CCC3)cc1
inhibition at 0.5 h, 10 µM (ABCG2 [1]): 131% | IC50 [2]: 0.7 µM | CC50 at 72 h [3]: 68.5 µM | Ratio IC50 (HEK293): 6

O=C1CC(c2ccccc2)Cc2c1c1c(n2Cc2ccccc2)-c2ccccc2C1=O (stereo unspecified)
IC50 (Casein kinase II): 55 µM | inhibition at 0.5 h, 10 µM (ABCG2 [1]): 68% | IC50 [2]: 0.96 µM | CC50 at 72 h [3]: 16.9 µM | selectivity ratio (ABCG2 [4]): 18

O=C1c2c(O)ccc(O)c2C(=O)c2c(NCCNCCO)ccc(NCCNCCO)c21 [MITOXANTRONE]
CC50 at 72 h [3]: 0.009 µM

CC1CCc2c(c3c(n2C(C)C)-c2ccccc2C3=O)C1=O (stereo unspecified)
inhibition at 0.5 h, 10 µM (ABCG2 [1]): 40% | IC50 [2]: 20 µM

COc1ccccc1CCn1c2c(c3c1-c1ccccc1C3=O)C(=O)CCC2
IC50 (Casein kinase II): 1.4 µM | inhibition at 0.5 h, 10 µM (ABCG2 [1]): 106% | IC50 [2]: 0.21 µM | CC50 at 72 h [3]: 27.2 µM | selectivity ratio (ABCG2 [4]): 130 | Ratio IC50 (HEK293): 7

CC1CC(=O)c2c3c(n(C(C)C)c2C1)-c1ccccc1C3=O (stereo unspecified)
inhibition at 0.5 h, 10 µM (ABCG2 [1]): 65% | IC50 [2]: 4.1 µM

CC(C)n1c2c(c3c1-c1ccccc1C3=O)C(=O)C(Cc1ccccc1)(Cc1ccccc1)CC2
IC50 (Casein kinase II): 11 µM | inhibition at 0.5 h, 10 µM (ABCG2 [1]): 90% | IC50 [2]: 0.61 µM | CC50 at 72 h [3]: 6 µM | selectivity ratio (ABCG2 [4]): 10 | Ratio IC50 (HEK293): 18

COc1ccc2c3c([nH]c2c1)[C@H](CC(C)C)N1C(=O)[C@H](CCC(=O)OC(C)(C)C)NC(=O)[C@@H]1C3
CC50 at 72 h [3]: 32 µM

CC(C)=CCOc1cccc2c1-c1c(c3c(n1C(C)C)CCCC3=O)C2=O
Activity (MCF7 [5]): 14% | Activity (MCF7 [6]): 1.3% | inhibition (MCF7 [7]): Active | Activity (MCF7 [8]): Active | Activity (MCF7 [9]): 10% | Activity (MCF7 [10]): Active | Activity (MCF7 [11]): Active | inhibition at 0.5 h, 10 µM (ABCG2 [1]): 60% | IC50 [2]: 1.6 µM | CC50 at 72 h [3]: 31 µM

CCc1c2c(nc3ccc(O)cc13)-c1cc3c(c(=O)n1C2)COC(=O)[C@]3(O)CC [7-ETHYL-10-HYDROXYCAMPTOTHECIN]
CC50 at 72 h [3]: 0.005 µM

O=C1CCCc2c1c1c(n2CCCc2ccccc2)-c2ccccc2C1=O
IC50 (Casein kinase II): 6 µM | inhibition at 0.5 h, 10 µM (ABCG2 [1]): 83% | IC50 [2]: 0.79 µM | CC50 at 72 h [3]: > 100 µM | selectivity ratio (ABCG2 [4]): > 127 | Ratio IC50 (HEK293): 8

CC(C)=CCOc1cccc2c1C(=O)c1c3c(n(C(C)C)c1-2)CCCC3=O
inhibition at 0.5 h, 10 µM (ABCG2 [1]): 74% | IC50 [2]: 3 µM

CC(C)n1c2c(c3c1-c1ccccc1C3=O)C(=O)CCC2
inhibition at 0.5 h, 10 µM (ABCG2 [1]): 15% | IC50 [2]: 35 µM

CC1CC(=O)c2c3c(n(Cc4ccccc4)c2C1)-c1ccccc1C3=O (stereo unspecified)
IC50 (Casein kinase II): 35 µM | inhibition at 0.5 h, 10 µM (ABCG2 [1]): 33% | IC50 [2]: 15 µM | Ratio IC50 (HEK293): 2

COc1cccc(CCn2c3c(c4c2-c2ccccc2C4=O)C(=O)CCC3)c1
IC50 (Casein kinase II): 5.1 µM | inhibition at 0.5 h, 10 µM (ABCG2 [1]): 78% | IC50 [2]: 0.31 µM | CC50 at 72 h [3]: 12.7 µM | selectivity ratio (ABCG2 [4]): 41 | Ratio IC50 (HEK293): 16

O=C1CCCc2c1c1c(n2Cc2ccccc2)-c2ccccc2C1=O
IC50 (Casein kinase II): 15 µM | inhibition at 0.5 h, 10 µM (ABCG2 [1]): 18% | IC50 [2]: 30 µM | Ratio IC50 (HEK293): 0.5

O=C1CCCc2c1c1c(n2CCc2ccccc2)-c2ccccc2C1=O
IC50 (Casein kinase II): 7 µM | inhibition at 0.5 h, 10 µM (ABCG2 [1]): 100% | IC50 [2]: 0.43 µM | CC50 at 72 h [3]: 30.7 µM | selectivity ratio (ABCG2 [4]): 71 | Ratio IC50 (HEK293): 16

Source: ChEMBL document CHEMBL3352248, “Converting potent indeno[1,2-b]indole inhibitors of protein kinase CK2 into selective inhibitors of the breast cancer resistance protein ABCG2” (J Med Chem, 2015)
